This note sets out measurements from ChEMBL document CHEMBL1137560, “Synthesis and monoamine oxidase inhibitory activity of new pyridazine-, pyrimidine- and 1,2,4-triazine-containing tricyclic derivatives” (J Med Chem, 2007).

For orientation: IC50 means the concentration that inhibits the measured activity by half. In general, inhibition refers to the change of the read-out against control, counted positive when it falls. A lower inhibition goes with a weak effect.

In assay [1] the target is T1, Amine oxidase [flavin-containing] B (Rattus norvegicus, UniProt P19643).
T1 sequence (P19643 whole entry): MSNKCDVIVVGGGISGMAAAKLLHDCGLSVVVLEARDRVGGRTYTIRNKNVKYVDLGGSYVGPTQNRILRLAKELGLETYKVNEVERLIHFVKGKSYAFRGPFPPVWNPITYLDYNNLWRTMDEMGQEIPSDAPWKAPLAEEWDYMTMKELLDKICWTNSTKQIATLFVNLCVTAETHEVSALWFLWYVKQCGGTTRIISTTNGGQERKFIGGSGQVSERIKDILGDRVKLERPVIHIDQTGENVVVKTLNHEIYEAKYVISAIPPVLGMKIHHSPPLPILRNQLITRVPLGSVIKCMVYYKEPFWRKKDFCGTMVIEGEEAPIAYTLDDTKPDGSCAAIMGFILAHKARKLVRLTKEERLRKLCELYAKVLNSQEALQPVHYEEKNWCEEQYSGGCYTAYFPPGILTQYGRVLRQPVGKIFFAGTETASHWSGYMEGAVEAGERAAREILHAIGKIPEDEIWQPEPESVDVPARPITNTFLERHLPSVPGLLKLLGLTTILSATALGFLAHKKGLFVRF
In words: Inhibition of MAOB in rat brain mitochondria. The method in brief:
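MAO-B measured in rat brain mitochondrial suspension after 5 min preincubation with clorgyline. Incubations at pH 7.40 (isotonic phosphate/KCl) and 37 °C, 5% DMSO cosolvent. Kynuramine 60 µM (its KM); 4-hydroxyquinoline formation read continuously at 314 nm. Highest concentration 100 µM; IC50 derived by hyperbolic equation fit.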

Assay [2] addresses T2, Amine oxidase [flavin-containing] A (Rattus norvegicus, UniProt P21396).
T2 sequence (P21396 whole entry): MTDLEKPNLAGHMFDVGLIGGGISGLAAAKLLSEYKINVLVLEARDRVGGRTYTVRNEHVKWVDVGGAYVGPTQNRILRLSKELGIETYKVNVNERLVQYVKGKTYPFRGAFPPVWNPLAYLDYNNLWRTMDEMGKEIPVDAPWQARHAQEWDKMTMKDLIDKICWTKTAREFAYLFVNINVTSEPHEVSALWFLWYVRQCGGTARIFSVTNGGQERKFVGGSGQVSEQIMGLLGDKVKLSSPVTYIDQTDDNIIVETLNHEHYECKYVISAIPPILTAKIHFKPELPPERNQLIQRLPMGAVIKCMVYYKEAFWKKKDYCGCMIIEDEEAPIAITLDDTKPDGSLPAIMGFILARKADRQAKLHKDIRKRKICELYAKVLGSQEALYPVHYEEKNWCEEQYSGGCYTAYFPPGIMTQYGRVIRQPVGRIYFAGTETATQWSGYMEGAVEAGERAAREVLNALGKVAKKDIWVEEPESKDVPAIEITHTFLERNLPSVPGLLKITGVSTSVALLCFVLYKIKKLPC
Nature of the assay: Inhibition of MAOA in rat brain mitochondria at 10 uM.

Assay [3] addresses T1, Amine oxidase [flavin-containing] B. In words: Inhibition of MAOB in rat brain mitochondria at 10 uM.
The target of assay [4] is T2, Amine oxidase [flavin-containing] A. Nature of the assay: Inhibition of MAOA in rat brain mitochondria. The method in brief:
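Rat brain mitochondrial suspension, isotonic Na2HPO4/KH2PO4–KCl buffer, pH 7.40, 37 °C, with 5% DMSO cosolvent. Preincubated 5 min with selegiline to isolate MAO-A. Continuous spectrophotometric assay: 90 µM kynuramine (its KM) oxidized to 4-hydroxyquinoline, followed at 314 nm. Top concentration tested 100 µM; IC50 calculated from a hyperbolic equation.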

The target is the same in assay [5]. Nature of the assay: Inhibition of MAOA in rat brain mitochondria at 50 uM.
The target of assay [6] is T1, Amine oxidase [flavin-containing] B. Nature of the assay: Inhibition of MAOB in rat brain mitochondria at 50 uM.
The target is the same in assay [7]. In words: Inhibition of MAOB in rat brain mitochondria at 25 uM. The method in brief: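 Rat brain mitochondrial suspension, pre-treated 5 min with clorgyline to isolate MAO-B. Kynuramine substrate at 60 µM (its KM) in isotonic Na2HPO4/KH2PO4/KCl buffer, pH 7.40, 37 °C, with 5% DMSO cosolvent. 4-Hydroxyquinoline formation followed continuously at 314 nm. Percent inhibition taken at the compound's maximum solubility; means ± SEM of three experiments, each run in duplicate.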

The target is the same in assay [8]. In words: Inhibition of MAOB in rat brain mitochondria at 20 uM.
Assay [9] deals with T2, Amine oxidase [flavin-containing] A. Nature of the assay: Inhibition of MAOA in rat brain mitochondria at 1 uM.
The target of assay [10] is T1, Amine oxidase [flavin-containing] B. In words: Inhibition of MAOB in rat brain mitochondria at 1 uM.

Take `O=C1c2ccccc2-c2nnc(COc3ccccc3)cc21`: the IC50 in assay [1] is 2.51 µM. Besides, in assay [2], testing at 10 µM gave an inhibition of 0%.

As to `O=C1c2ccccc2-c2nnc(COc3ccc(C(F)(F)F)cc3)cc21`, the values for the inhibition at 10 µM in assay [3] and in [2] were 48% and 0%, respectively.

`O=C1c2ccccc2-c2nnc(OCc3ccccc3)cc21`: the IC50 was greater than 100 µM in [4] and 55 µM in assay [1].

Take `O=C1c2ccccc2-c2nn(-c3ccccc3)c(=O)cc21`: in [1], the IC50 is 38 µM. In addition, the inhibition at 50 µM in [5] was determined as 46%.

For the compound `Nc1cccc(-c2nnc3c(n2)-c2ccccc2C3=O)c1`, the inhibition at 10 µM in assay [3] turned out to be 17%; in [2] it was 12%.

With `c1ccc2c(c1)nnc1c3ccccc3[nH]c21`, the IC50 in assay [4] was found to be 29.7 µM. This compound came in with an inhibition at 50 µM in assay [6] of 29%.

Consider `c1ccc2c(c1)CCc1c-2[nH]c2ccccc12`, for which half-maximal inhibition in assay [4] (IC50) required 12 µM. Moreover, in assay [7], at 25 µM the inhibition was 38%.

Turning to `O=C1c2ccccc2-c2nc(-c3cccc([N+](=O)[O-])c3)nnc21`, in [1], the IC50 worked out at 0.08 µM. In assay [2], this compound displayed an inhibition at 10 µM of 23%.

As for `c1ccc(-c2ncc3c(n2)Cc2ccccc2-3)cc1`, the IC50 is 16.7 µM in assay [4] and 13 µM in assay [1].

With `c1ccc(-c2ncc3c(n2)-c2ccccc2C3)cc1`, the midpoint of inhibition in [4], the IC50, lay at 18 µM. In assay [8], this compound returned an inhibition at 20 µM of 37%.

Regarding `O=C1c2ccccc2-c2ncnc(-c3ccccc3)c21`, the IC50 in assay [4] is 21.6 µM; in [1] it was 34 µM.

For the compound `O=C1c2ccccc2-c2nnc(COc3ccc(F)cc3)cc21`, the IC50 in assay [1] stood at 1.9 µM. Further, at 10 µM the inhibition in assay [2] was 12%.

For the compound `O=C(c1ccccc1)c1cnncc1-c1ccc(Cl)cc1`, the IC50 was 30.8 µM in [4] and greater than 100 µM in [1].

In the case of `Cc1ncc2c(n1)C(=O)c1ccccc1-2`, the IC50 was 47.1 µM in [4] and 9.4 µM in assay [1].

With `O=C1c2ccccc2-c2cnc(-c3cccc([N+](=O)[O-])c3)nc21`, the inhibition at 1 µM came out at 5% in assay [9] and 12% in assay [10].

In assay [1], `O=C1c2ccccc2-c2nnc(-c3cccc([N+](=O)[O-])c3)nc21` gave an IC50 of 0.912 µM. For the same compound, in assay [2], the inhibition at 10 µM amounted to 3%.

`O=C1c2ccccc2-c2nc(-c3ccccc3)nnc21` came in with an IC50 in assay [1] of 6.31 µM. For the same compound, at 10 µM the inhibition in assay [2] was 21%.
